# Source: PubChem BioAssay (several laboratories)
# KCC2 mod: KCC2 cotransporter modulators, thallium flux, primary screen, cell-based, HEK293 KCC2, FluoZin-2 fluorescence, MLSMR; Solute carrier family 12 member 5 (Homo sapiens), Q9H2X9; KCC2 cells, thallium flux FluoZin-2 fluorescence; B-score of Tl+ flux slope (higher = more flux/activation; lower = inhibition) at 10 µM; actives 2.2% (n = 190,000);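 active = thallium flux slope and its plate-corrected score both differing from the plate sample mean at a set confidence after two filtering rounds, in either direction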;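 note: slope of fluorescence scaled to starting intensity during 10 to 20 s after thallium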
# m-calpain inh: inhibitors of pig calpain II, primary screen, biochemical, fluorogenic peptide substrate, 1536-well | inhibition, % at 16 µM | purified calpain II, 30 min | actives 0.37% (n = 220,000);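 active = inhibition above about 50%, limit read from the data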
# Arbovirus inh: antivirals against arbovirus infection, primary screen, cell-based, full library, 10K replicate subset; arbovirus infection cell-based antiviral screen; inhibition, % at 10 µM; actives 0.37% (n = 200,000); AID 1251, 2008; in the data active = inhibition above about 30%
# ROMK mod: ROMK potassium channel modulators, primary screen, cell-based, thallium flux, MLSMR library; actives 2% (n = 130,000); ATP-sensitive inward rectifier potassium channel 1 (Homo sapiens), P48048; B-score at 10 µM; Tet-inducible ROMK, thallium flux fluorescence; actives lie on both sides;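 active = signal ratio slope over the read window, or its plate-corrected B-score, at least 3 SD from the plate mean, either direction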;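 note: B-score of the F/F0 ratio slope over 7 to 12 s after thallium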
# Target sequence (P48048 whole entry, looked up): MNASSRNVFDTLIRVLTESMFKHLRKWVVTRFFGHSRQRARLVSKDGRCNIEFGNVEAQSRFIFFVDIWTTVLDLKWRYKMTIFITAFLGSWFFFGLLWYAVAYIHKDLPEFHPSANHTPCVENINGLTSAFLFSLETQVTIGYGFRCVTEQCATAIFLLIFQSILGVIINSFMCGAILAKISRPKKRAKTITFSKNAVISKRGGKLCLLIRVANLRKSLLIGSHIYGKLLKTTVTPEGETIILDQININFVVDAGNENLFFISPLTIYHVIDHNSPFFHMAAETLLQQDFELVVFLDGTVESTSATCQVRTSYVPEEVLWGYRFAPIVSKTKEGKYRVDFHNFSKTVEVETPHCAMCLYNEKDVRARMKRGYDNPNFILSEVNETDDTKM
# PKD1 inh: inhibitors of human PKD1 kinase, biochemical, fluorescence polarization; Serine/threonine-protein kinase D1 (Homo sapiens), Q15139; PKD1 kinase fluorescence polarization assay; inhibition, % (no concentration beside the values); actives 0.056% (n = 200,000); in the data active = inhibition above about 50%
# MDM2 E3 inh: MDM2-luciferase reporter signal enhancers, primary screen, MDM2 E3 ligase inhibitor project, cell-based, luminescence, 1536-well; signal enhancement, % at 5 µM; cell-based MDM2 ubiquitination luciferase reporter, 2 h; 0 = plate control, 100 = twice control, blank-subtracted; E3 ubiquitin-protein ligase Mdm2 (Homo sapiens), Q00987; actives 0.11% (n = 210,000);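 active = signal enhancement of 30% or more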;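 note: luminescence tracks abundance of the self-degrading MDM2-luciferase fusion protein; higher signal means inhibition of MDM2 E3 ligase activity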
#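 system = mammalian cells stably expressing self-ubiquitinating, self-degrading MDM2 E3–luciferase fusion | quantity = 2000 cells per well seeded | incubation = 4 h cell settling then 2 h compound exposure, 37 °C | signal = SteadyLite luminescence, 15 min reagent step | benchmarks = plate control and blank wells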
# KCC2 sec1: KCC2 modulators in sodium-free buffer, confirmation, cell-based, HEK293 KCC2, thallium flux, secondary assay | shares compounds with KCC2 mod | FluoZin2 fluorescence; stronger effect = higher value | normalised thallium flux (F/F0 slope) at 10 µM | actives 15% (n = 3,700) | AID 1713, 2009;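 active = thallium flux slope above the same plate's solvent-only control mean plus 3 SD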
# KCC2 bumet counter: thallium flux persisting under bumetanide in KCC2 cells, confirmation, counter-screen for KCC2 modulator project, cell-based, HEK293 KCC2, FluoZin2, secondary assay 3; HEK293-KCC2 + bumetanide/ouabain; stronger effect = higher value; AID 1714, 2009; actives 49% (n = 3,700); normalized thallium flux at 10 µM; shares compounds with KCC2 mod;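 active = thallium entry rate above the same plate's blocked-transporter control wells by more than 3 SD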;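 note: raw slope of fluorescence over initial fluorescence between 10 and 20 s after thallium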
# KCC2 secondary2: KCC2 modulators without ouabain present, confirmation, cell-based, HEK293 KCC2, thallium flux, FluoZin2, secondary assay 2 | AID 1715, 2009 | thallium flux FluoZin2 fluorescence; actives lie on both sides; F/F0 rise rate, 10–20 s post-thallium | shares compounds with KCC2 mod | actives 23% (n = 3,700) | normalized thallium flux at 10 µM;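 active = thallium flux slope more than 3 SD above or below the plate's solvent-only control mean, mostly below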;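 note: raw slope with 0.1% DMSO as baseline and bumetanide as block control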
# HEK293 Tl flux: thallium flux modulation in parental HEK cells, confirmation, counter-screen for KCC2 modulator project, cell-based, counterscreen 1 | thallium flux rate (normalised fluorescence) at 10 µM | actives 46% (n = 3,700) | HEK293 parental cells, thallium flux FluoZin2, ouabain; baseline-ratio fluorescence slope, 10–20 s after thallium | shares compounds with KCC2 mod;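 active = thallium flux rate significantly above the same plate's solvent-only control wells, beyond their mean plus 3 SD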
# KCC2 retest ouab: KCC2 inhibitors and activators, ouabain retest, confirmation, HEK-KCC2 cells. shares compounds with KCC2 mod. HEK293-KCC2, thallium flux FluoZin2 fluorescence; bidirectional: low = inhibitor, high = activator. raw Tl+ flux slope (below DMSO = inhibition, above = activation) at 10 µM. actives 48% (n = 3,700). AID 1717, 2009;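 active = thallium flux slope beyond 3 SD from same-plate DMSO control mean in most replicates, usually higher, sometimes lower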;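 note: slope of initial-normalized fluorescence between seconds 10 and 20 after thallium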
# HEK293 Tl flux2: native HEK Tl+ uptake effects, second counter-screen – HEK cells, counterscreen 2, counter-screen for KCC2 modulator project, confirmation; shares compounds with KCC2 mod; HEK293 parental, thallium flux FluoZin-2 fluorescence slope; thallium flux slope at 10 µM; actives 33% (n = 3,700); AID 1718, 2009;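 active = thallium flux slope above the same plate's solvent-control mean plus 3 SD in both duplicate wells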;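 note: run without ouabain in cells lacking the KCC2 cotransporter; slope of fluorescence scaled to its starting value between 10 and 20 s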
# ROMK retest: ROMK channel modulator hit retest, confirmation, cell-based, thallium flux, duplicate, resupplied hits; AID 1917, 2009; fluorescence ratio; stronger effect = lower value; actives 54% (n = 3,000); normalized thallium flux (F/F0 slope) at 10 µM; shares compounds with ROMK mod;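 active = Flux at 10 µM at least 3 SD below or above vehicle control mean in one or both replicates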
# An asterisk follows results filed as active; i = inactive; . = no result shown. Most compounds without a hit are left out; they make up all but 3.7% or so of the library.
SMILES,KCC2 mod,m-calpain inh,Arbovirus inh,ROMK mod,PKD1 inh,MDM2 E3 inh,ROMK retest,others
CCn1c(O)c(C=Nc2ccc(N3CCOCC3)cc2)c(=O)n(CC)c1=S,-0.07,6,-2,-6.6*,-3,-7,0.045*,
Cn1cccc1/C=C1/C(=O)NC(=O)N(C(C)(C)C)C1=O,0.47,11,.,4.2*,.,-11,0.082,
O=C(CN1CC=C(c2ccccc2)CC1)Nc1cc(Cl)ccc1Cl,-0.46,9,10,-0.51,-11,15,.,
CC(C)(C)c1cc([N+](=O)[O-])cc(C(C)(C)C)c1O,0.053,-4,-4,.,-5,1,0.081,
COc1cc(/C=C/[N+](=O)[O-])ccc1O,0.0071,-7,-11,-7*,-17,.,0.051*,
CCOc1ccc(-n2c(O)c(N=Nc3c(C)n(C)n(-c4ccccc4)c3=O)c(=O)[nH]c2=O)cc1,-0.091,19,.,.,.,-13,.,
CCn1c(O)c(C=Nc2ccc(N3CCOCC3)c(Br)c2)c(=O)n(CC)c1=S,i,11,2,-5.3*,-6,-8,0.079,
OC(COCc1ccc(Cl)cc1)CN1CC=C(c2ccccc2)CC1 (configuration not stated),-0.29,12,-13,-3.3*,-8,-6,0.06*,
CC(=NCCN1CCCCC1)c1c(O)n(-c2ccc(Cl)cc2)c(=O)[nH]c1=O,-0.082,-3,-1,.,-17,6,.,
CCn1c(O)c(/C=N/N2CCOCC2)c(=O)n(CC)c1=S,-0.083,37,24,.,-3,-11,.,
O=C1NC(=O)N(c2ccccc2)C(=O)/C1=C/c1coc2ccc(O)cc2c1=O,-4.8*,-17,.,.,.,.,.,KCC2 sec1=0.007;KCC2 bumet counter=0.0042;KCC2 secondary2=0.028;HEK293 Tl flux=0.0058*;KCC2 retest ouab=0.014*;HEK293 Tl flux2=0.0088
